Assay results from ChEMBL document CHEMBL1147721, “Identification of new diamine scaffolds with activity against Mycobacterium tuberculosis” (J Med Chem, 2006).
Values after ≈ are worked out from the molar mass of the structure shown. Active and inactive are the calls of the source. The rule behind the calls is not given here.

Key:
[1] = tested on: Mycobacterium tuberculosis; assay: Antimycobacterial activity against Mycobacterium tuberculosis by broth microdilution assay; type: functional
Procedure, shortened: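 MIC by broth microdilution against M. tuberculosis. Library mixtures were screened unpurified, and active wells were deconvoluted and re-tested as individual compounds. Purified compounds (≥95%) were tested from 10 mM methanol stocks. INH, rifampicin and EMB were controls.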

[2] = tested on: Mycobacterium tuberculosis; assay: Antimycobacterial activity against recombinant Mycobacterium tuberculosis containing Rv0341 promoter by luciferase assay; type: functional; set-up: concentration or dose not given beside the values
Procedure, shortened: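 Recombinant M. tuberculosis carrying the Rv0341 promoter fused to firefly luciferase was treated and luminescence read. Activity is given as percent of EMB activity (EMB = 100%). In screening, luminescence above 1.5-fold the untreated background counted as active.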

HepG2 [3] = assay: Selectivity index, IC50 for human HepG2 cell line/MIC for Mycobacterium tuberculosis; type: functional
Procedure, shortened: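 SI = IC50/MIC: HepG2 IC50 from the MTS assay divided by the M. tuberculosis MIC from broth microdilution.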

HepG2 [4] = assay: Cytotoxicity against human HepG2 cell line by MTS assay; type: functional, cell-based
Mus musculus = assay: Reduction in body weight of C3H mouse infected with 10^6 CFU of Mycobacterium tuberculosis H37Rv at 10 mg/kg, po after 20 days; type: functional; set-up: scale not given: the % may be the effect or the level left
Procedure, shortened: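 Rapid-progression model: C3H mice infected iv with 10^6 CFU M. tuberculosis H37Rv. Oral gavage at 10 mg/kg daily (dose not optimised) started day 7 and ran 10 days. Body weight was monitored from day 0, 6 mice per group. Controls were uninfected, infected untreated, and INH 25 mg/kg.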

[5] = tested on: Mycobacterium tuberculosis; assay: Reduction in CFU in C57BL/6 mouse infected with 10^5 CFU of Mycobacterium tuberculosis H37Rv at 10 mg/kg after 20 days; type: functional
Procedure, shortened: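 Low-dose chronic TB mouse model with M. tuberculosis H37Rv. Treatment began 20 days after infection: 10 mg/kg daily by oral gavage, 5 days/week for four weeks. INH 25 mg/kg was the positive control. Organ CFU were compared with infected untreated mice.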

Row | SMILES | MIC [1] | Activity [2] | Selectivity index (HepG2 [3]) | IC50 (HepG2 [4]) | Activity (Mus musculus) | Log10 cfu [5]
1 | CC1(C)C2CC=C(CN3CCCN(CC4=CCC5CC4C5(C)C)CC3)C1C2 | 3.13 µM (≈ 1.15 µg/mL) | 113% | 35 | – | – | –
2 | Fc1ccccc1N1CCN(C2CCC3CCCCC3C2)CC1 (stereo not drawn) | 12.5 µM (≈ 3.96 µg/mL) | 145% | 6 | 70 µM | – | –
3 | C1CCCC(N2CCCN(C3CCCCCCC3)CC2)CCC1 | 1.56 µM (≈ 0.5 µg/mL) | 81% | 47 | 74 µM | – | –
4 | C=C(C)[C@@H]1CC=C(CN2CCCN(CC3=CC[C@@H](C(=C)C)CC3)CC2)CC1 | 6.25 µM (≈ 2.3 µg/mL) | inactive | 13 | 81 µM | – | –
5 | c1ccc(COc2ccc(CN3CCN(Cc4ccccc4)CC3)cc2)cc1 | 6.25 µM (≈ 2.33 µg/mL) | inactive | 9 | 54 µM | 12% | 1
6 | C1CN(C2C3CC4CC(C3)CC2C4)CCN(C2C3CC4CC(C3)CC2C4)C1 (stereo not drawn) | 1.56 µM (≈ 0.575 µg/mL) | 126% | 84.6 | – | 12% | 0.7
7 | COc1ccccc1CN1CCN(C(c2ccccc2)c2ccc(Cl)cc2)CC1 (stereo not drawn) | 6.25 µM (≈ 2.54 µg/mL) | inactive | 10 | 65 µM | – | –
8 | NNC(=O)c1ccncc1 [ISONIAZID] | – | – | – | – | – | 3.5
9 | CC1(C)C2CC=C(CN3CCN(Cc4ccccc4)CC3)C1C2 (stereo not drawn) | 6.25 µM (≈ 1.94 µg/mL) | inactive | 10 | 64 µM | – | –
10 | Fc1ccc(N2CCN(C3CCC4CCCCC4C3)CC2)cc1 (stereo not drawn) | 12.5 µM (≈ 3.96 µg/mL) | 157% | 7 | 86 µM | – | –
11 | C1CCC2CC(N3CCCN(C4CCC5CCCCC5C4)CC3)CCC2C1 (mixture of isomers) | 1.56 µM | 127% | 35 | 54 µM | – | –
12 | Clc1ccc(C(c2ccccc2)N2CCN(C3CCC4CCCCC4C3)CC2)cc1 (stereo not drawn) | 6.25 µM (≈ 2.64 µg/mL) | inactive | 8 | 47 µM | – | –
13 | c1ccc(COc2ccc(CN3CCCN(Cc4ccc(OCc5ccccc5)cc4)CC3)cc2)cc1 | 3.13 µM (≈ 1.54 µg/mL) | inactive | 18 | 56 µM | – | –
14 | C=C(C)[C@@H]1CC=C(CN2CCN(Cc3ccccc3)CC2)CC1 | 3.13 µM (≈ 0.972 µg/mL) | inactive | 19 | 60 µM | – | –
15 | CCOc1ccccc1CN1CCCN(Cc2ccccc2OCC)CC1 | 1.56 µM (≈ 0.575 µg/mL) | 70% | 46 | 71 µM | 21% | –
16 | COc1ccccc1CN1CCCN(Cc2ccccc2OC)CC1 | 6.25 µM (≈ 2.13 µg/mL) | 138% | 17 | – | – | –
